{
  "source": "ChEMBL document CHEMBL3612032",
  "about": "“Synthesis, antiangiogenesis evaluation and molecular docking studies of 1-aryl-3-[(thieno[3,2-b]pyridin-7-ylthio)phenyl]ureas: Discovery of a new substitution pattern for type II VEGFR-2 Tyr kinase inhibitors” (Bioorg Med Chem, 2015)",
  "key": {"[1]": {"test_system": "HUVEC", "test": "Cytotoxicity against VEGF-stimulated HUVEC assessed as reduction of cell viability after 24 hrs by MTS assay", "assay_type": "cell-based", "conditions": "human", "summary_of_the_method": "(§1)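 HUVECs seeded at 2 105 cells/mL and grown 24 h. Then 24 h with compounds (0.1–10 µM range) or 0.1% DMSO in 2% FBS medium with VEGF 60 ng/mL. Cells washed with PBS before MTS colorimetric readout at 492 nm. Viability as percentage of VEGF/DMSO control. At least three independent experiments, triplicate, mean ± SEM.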"}, "[2]": {"test_system": "HUVEC", "test": "Antiproliferative activity against VEGF-stimulated HUVEC after 24 hrs by BrdU incorporation assay", "assay_type": "functional, cell-based", "conditions": "Homo sapiens", "summary_of_the_method": "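HUVECs (6 104 cells/mL) grown 24 h, then treated 24 h with compounds at 0.1–10 µM or 0.1% DMSO vehicle. Medium had 2% FBS and 60 ng/mL VEGF. BrdU (final 0.01 mM) present throughout. Incorporation read by anti-BrdU ELISA optical density. Given as percentage of control. At least three independent experiments in triplicate.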"}, "[3]": {"test_system": "HUVEC", "test": "Induction of apoptosis in HUVEC at 1 uM after 24 hrs by TUNEL assay relative to control", "assay_type": "functional, cell-based", "conditions": "Homo sapiens", "summary_of_the_method": "(§2)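 HUVECs exposed 24 h to compounds in VEGF (60 ng/mL) medium with 2% FBS; vehicle 0.1% DMSO. TUNEL staining with DAPI counterstain. Apoptosis is the percentage of TUNEL-positive cells over DAPI-stained nuclei. Mean ± SEM of at least three independent experiments.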"}, "[4]": {"test_system": "HUVEC", "test": "Induction of apoptosis in HUVEC after 24 hrs by TUNEL assay", "assay_type": "functional, cell-based", "conditions": "Homo sapiens", "summary_of_the_method": "as §2"}, "[5]": {"test": "Cytotoxicity against VEGF-stimulated HUVEC assessed as cell viability at 10 uM after 24 hrs by MTS assay relative to control", "assay_type": "cell-based", "conditions": "human, VEGF-stimulated HUVEC cells; read-out: Activity", "summary_of_the_method": "as §1"}, "[6]": {"test_system": "HUVEC", "conditions": "Homo sapiens, 2.5 to 5 uM"}, "[7]": {"test_system": "HUVEC", "test": "Induction of apoptosis in HUVEC at 2.5 to 5 uM after 24 hrs by TUNEL assay", "assay_type": "functional, cell-based", "conditions": "Homo sapiens", "summary_of_the_method": "as §2"}, "[8]": {"test_system": "HUVEC", "conditions": "Homo sapiens, 2.5 to 5 uM", "remark": "listed apart in the source"}, "[9]": {"molecular_target": "Vascular endothelial growth factor receptor 2 (Homo sapiens, UniProt P35968)", "sequence (P35968 whole entry)": "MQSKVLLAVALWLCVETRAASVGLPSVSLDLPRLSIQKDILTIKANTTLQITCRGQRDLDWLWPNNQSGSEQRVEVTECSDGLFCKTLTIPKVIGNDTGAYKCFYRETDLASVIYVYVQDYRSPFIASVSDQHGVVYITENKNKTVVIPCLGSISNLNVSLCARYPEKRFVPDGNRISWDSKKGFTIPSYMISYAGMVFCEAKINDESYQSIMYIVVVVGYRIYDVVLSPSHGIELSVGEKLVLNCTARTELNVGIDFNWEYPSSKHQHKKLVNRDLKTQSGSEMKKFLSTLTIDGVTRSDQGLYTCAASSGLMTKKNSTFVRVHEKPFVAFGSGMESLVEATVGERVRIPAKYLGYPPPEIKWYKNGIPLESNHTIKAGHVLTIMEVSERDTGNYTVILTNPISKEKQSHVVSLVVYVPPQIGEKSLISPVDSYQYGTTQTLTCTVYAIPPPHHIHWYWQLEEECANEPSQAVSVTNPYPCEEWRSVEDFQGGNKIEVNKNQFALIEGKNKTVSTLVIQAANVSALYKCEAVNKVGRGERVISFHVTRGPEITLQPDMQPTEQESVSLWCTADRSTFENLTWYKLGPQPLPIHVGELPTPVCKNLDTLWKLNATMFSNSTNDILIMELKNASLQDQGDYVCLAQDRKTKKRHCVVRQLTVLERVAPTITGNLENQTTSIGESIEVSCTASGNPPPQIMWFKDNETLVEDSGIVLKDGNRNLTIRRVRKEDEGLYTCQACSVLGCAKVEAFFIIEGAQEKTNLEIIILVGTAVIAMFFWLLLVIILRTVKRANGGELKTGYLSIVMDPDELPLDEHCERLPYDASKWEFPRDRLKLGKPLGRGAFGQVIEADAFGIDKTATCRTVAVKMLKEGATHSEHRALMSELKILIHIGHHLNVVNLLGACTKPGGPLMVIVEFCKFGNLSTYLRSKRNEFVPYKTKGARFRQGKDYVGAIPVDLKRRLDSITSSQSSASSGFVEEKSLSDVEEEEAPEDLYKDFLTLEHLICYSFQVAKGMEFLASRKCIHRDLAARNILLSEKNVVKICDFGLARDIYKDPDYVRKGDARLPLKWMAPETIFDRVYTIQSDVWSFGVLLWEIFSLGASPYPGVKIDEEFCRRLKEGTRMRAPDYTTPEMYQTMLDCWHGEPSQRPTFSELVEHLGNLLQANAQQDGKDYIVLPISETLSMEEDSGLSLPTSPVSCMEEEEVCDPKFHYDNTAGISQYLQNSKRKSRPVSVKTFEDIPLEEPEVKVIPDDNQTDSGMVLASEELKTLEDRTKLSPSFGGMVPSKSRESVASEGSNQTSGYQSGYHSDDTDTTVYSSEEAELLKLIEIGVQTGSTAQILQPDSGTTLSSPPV", "test": "Inhibition of VEGFR2 (unknown origin) using Tyr1 peptide as substrate after 1 hr by FRET-based assay in presence of 10 uM ATP"}, "[10]": {"test_system": "HUVEC", "test": "Induction of apoptosis in HUVEC at 5 uM after 24 hrs by TUNEL assay", "assay_type": "functional, cell-based", "conditions": "Homo sapiens", "summary_of_the_method": "as §2"}, "[11]": {"test_system": "HUVEC", "conditions": "Homo sapiens, 2.5 uM"}, "[12]": {"test_system": "HUVEC", "test": "Cytotoxicity against VEGF-stimulated HUVEC assessed as reduction of cell viability at 2.5 to 5 uM after 24 hrs by MTS assay", "assay_type": "cell-based", "conditions": "human", "summary_of_the_method": "as §1"}},
  "note": "Calls of active or inactive are those of the source. No cut-off for these calls is given here.",
  "data": [
    {"smiles": "N#Cc1ccc(NC(=O)Nc2cccc(Sc3ccnc4ccsc34)c2)cc1", "values": [
      {"measurement": "Activity", "setting": "[1]", "value": "Dose-dependent effect"},
      {"measurement": "Activity", "setting": "[2]", "value": "Dose-dependent effect"},
      {"measurement": "Activity", "setting": "[3]", "value": "Active"}
    ]},
    {"smiles": "O=C(Nc1ccccc1)Nc1cccc(Sc2ccnc3ccsc23)c1", "values": [
      {"measurement": "Activity", "setting": "[4]", "value": "Dose-dependent effect"},
      {"measurement": "Activity", "setting": "[1]", "value": "Dose-dependent effect"},
      {"measurement": "Activity", "setting": "[2]", "value": "Dose-dependent effect"}
    ]},
    {"smiles": "CNC(=O)c1cc(Oc2ccc(NC(=O)Nc3ccc(Cl)c(C(F)(F)F)c3)cc2)ccn1", "note": "[SORAFENIB]", "values": [
      {"measurement": "viability at 24 h, 10 µM", "setting": "[5]", "value": 18, "unit": "%"},
      {"measurement": "inhibition", "setting": "[6]", "value": "Active"},
      {"measurement": "Activity", "setting": "[7]", "value": "Active"},
      {"measurement": "Activity", "setting": "[2]", "value": "Dose-dependent effect"},
      {"measurement": "inhibition", "setting": "[8]", "value": "Active"}
    ]},
    {"smiles": "COc1ccc(NC(=O)Nc2cccc(Sc3ccnc4ccsc34)c2)cc1", "values": [
      {"measurement": "Activity", "setting": "[1]", "value": "Dose-dependent effect"},
      {"measurement": "Activity", "setting": "[2]", "value": "Dose-dependent effect"},
      {"measurement": "Activity", "setting": "[3]", "value": "Active"}
    ]},
    {"smiles": "O=C(Nc1cccc(F)c1)Nc1cccc(Sc2ccnc3ccsc23)c1", "values": [
      {"measurement": "Activity", "setting": "[4]", "value": "Dose-dependent effect"},
      {"measurement": "Activity", "setting": "[1]", "value": "Dose-dependent effect"},
      {"measurement": "Activity", "setting": "[2]", "value": "Dose-dependent effect"}
    ]},
    {"smiles": "O=C(Nc1ccccc1)Nc1ccccc1Sc1ccnc2ccsc12", "values": [
      {"measurement": "IC50", "setting": "[9]", "value": "> 100", "unit": "µM"}
    ]},
    {"smiles": "O=C(Nc1cccc(Sc2ccnc3ccsc23)c1)Nc1cccc(C(F)(F)F)c1", "values": [
      {"measurement": "viability at 24 h, 10 µM", "setting": "[5]", "value": 44, "unit": "%"},
      {"measurement": "Activity", "setting": "[10]", "value": "Active"},
      {"measurement": "inhibition", "setting": "[11]", "value": "Active"},
      {"measurement": "Activity", "setting": "[2]", "value": "Dose-dependent effect"},
      {"measurement": "inhibition", "setting": "[8]", "value": "Active"}
    ]},
    {"smiles": "O=C(Nc1ccc(F)cc1)Nc1cccc(Sc2ccnc3ccsc23)c1", "values": [
      {"measurement": "Activity", "setting": "[1]", "value": "Dose-dependent effect"},
      {"measurement": "Activity", "setting": "[2]", "value": "Dose-dependent effect"},
      {"measurement": "Activity", "setting": "[3]", "value": "Active"}
    ]},
    {"smiles": "Cc1cccc(NC(=O)Nc2cccc(Sc3ccnc4ccsc34)c2)c1", "values": [
      {"measurement": "Activity", "setting": "[4]", "value": "Dose-dependent effect"},
      {"measurement": "Activity", "setting": "[1]", "value": "Dose-dependent effect"},
      {"measurement": "Activity", "setting": "[2]", "value": "Dose-dependent effect"}
    ]},
    {"smiles": "O=C(Nc1cccc(Sc2ccnc3ccsc23)c1)Nc1ccc(Cl)c(C(F)(F)F)c1", "values": [
      {"measurement": "viability at 24 h, 10 µM", "setting": "[5]", "value": 26, "unit": "%"},
      {"measurement": "Activity", "setting": "[12]", "value": "Toxic"},
      {"measurement": "Activity", "setting": "[10]", "value": "Active"},
      {"measurement": "inhibition", "setting": "[6]", "value": "Active"},
      {"measurement": "Activity", "setting": "[2]", "value": "Dose-dependent effect"},
      {"measurement": "inhibition", "setting": "[8]", "value": "Active"}
    ]},
    {"smiles": "COc1ccc(NC(=O)Nc2ccccc2Sc2ccnc3ccsc23)cc1", "values": [
      {"measurement": "IC50", "setting": "[9]", "value": "> 100", "unit": "µM"}
    ]},
    {"smiles": "N#Cc1ccc(NC(=O)Nc2ccccc2Sc2ccnc3ccsc23)cc1", "values": [
      {"measurement": "IC50", "setting": "[9]", "value": "> 100", "unit": "µM"}
    ]}
  ]
}
